Data published in the M2OR odorant receptor database.
Substitutions are numbered along the chain they refer to.

Assays:
Conditions in all cases: stereoisomer not certain
OR10S1 (Homo sapiens) = target: T1, OR10S1 (Homo sapiens) (UniProt Q8NGN2)
T1 sequence (whole entry): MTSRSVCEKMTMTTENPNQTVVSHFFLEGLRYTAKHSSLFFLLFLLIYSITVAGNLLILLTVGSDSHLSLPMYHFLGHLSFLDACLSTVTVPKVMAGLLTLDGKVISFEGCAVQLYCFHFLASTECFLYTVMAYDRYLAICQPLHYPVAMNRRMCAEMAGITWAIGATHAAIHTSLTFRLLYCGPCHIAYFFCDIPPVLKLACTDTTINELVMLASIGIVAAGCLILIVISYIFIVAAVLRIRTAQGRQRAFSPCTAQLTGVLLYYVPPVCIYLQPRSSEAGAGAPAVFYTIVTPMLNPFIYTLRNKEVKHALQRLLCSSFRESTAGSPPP
How it was run: (§1)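 Whether a receptor–molecule pair is responsive (active) rests on the original authors' judgment that its measured signal was statistically different from baseline. Pairs without that judgment are non-responsive (inactive). Sources used varied assay methods, commonly transient luciferase assays in mammalian cell lines.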

OR10R2 (Homo sapiens) = target: T2, OR10R2 (Homo sapiens) (UniProt Q8NGX6)
T2 sequence (whole entry): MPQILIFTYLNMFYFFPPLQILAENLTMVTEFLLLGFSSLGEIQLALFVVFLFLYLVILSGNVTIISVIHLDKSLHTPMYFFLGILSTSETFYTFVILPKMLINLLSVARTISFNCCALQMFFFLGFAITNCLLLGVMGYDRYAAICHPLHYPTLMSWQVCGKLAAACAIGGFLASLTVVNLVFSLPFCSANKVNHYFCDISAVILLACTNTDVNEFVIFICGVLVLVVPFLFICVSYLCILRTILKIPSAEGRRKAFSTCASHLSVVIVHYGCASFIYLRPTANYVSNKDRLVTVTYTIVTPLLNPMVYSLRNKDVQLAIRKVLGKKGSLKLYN
How it was run: as §1

OR10T2 (Homo sapiens) = target: T3, OR10T2 (Homo sapiens) (UniProt Q8NGX3)
T3 sequence (whole entry): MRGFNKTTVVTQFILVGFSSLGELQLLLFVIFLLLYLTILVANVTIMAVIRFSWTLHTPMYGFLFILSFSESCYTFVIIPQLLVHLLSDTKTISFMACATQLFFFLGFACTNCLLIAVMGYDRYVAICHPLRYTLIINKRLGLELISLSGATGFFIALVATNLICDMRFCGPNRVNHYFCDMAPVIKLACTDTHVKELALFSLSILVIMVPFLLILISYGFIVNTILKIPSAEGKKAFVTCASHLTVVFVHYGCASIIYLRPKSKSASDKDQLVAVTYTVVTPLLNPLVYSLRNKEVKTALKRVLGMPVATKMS
How it was run: as §1

OR10V1 (Homo sapiens) = target: T4, OR10V1 (Homo sapiens) (UniProt Q8NGI7)
T4 sequence (whole entry): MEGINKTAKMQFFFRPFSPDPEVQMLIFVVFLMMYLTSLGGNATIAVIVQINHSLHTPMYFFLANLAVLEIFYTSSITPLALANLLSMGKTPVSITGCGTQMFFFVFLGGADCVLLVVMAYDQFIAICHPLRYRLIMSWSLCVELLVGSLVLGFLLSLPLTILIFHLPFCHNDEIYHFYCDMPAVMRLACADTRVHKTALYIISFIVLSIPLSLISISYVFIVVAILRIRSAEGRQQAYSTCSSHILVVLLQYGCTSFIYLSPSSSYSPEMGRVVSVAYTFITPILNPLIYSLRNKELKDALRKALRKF
How it was run: as §1

OR10W1 (Homo sapiens) = target: T5, OR10W1 (Homo sapiens) (UniProt Q8NGF6)
T5 sequence (whole entry): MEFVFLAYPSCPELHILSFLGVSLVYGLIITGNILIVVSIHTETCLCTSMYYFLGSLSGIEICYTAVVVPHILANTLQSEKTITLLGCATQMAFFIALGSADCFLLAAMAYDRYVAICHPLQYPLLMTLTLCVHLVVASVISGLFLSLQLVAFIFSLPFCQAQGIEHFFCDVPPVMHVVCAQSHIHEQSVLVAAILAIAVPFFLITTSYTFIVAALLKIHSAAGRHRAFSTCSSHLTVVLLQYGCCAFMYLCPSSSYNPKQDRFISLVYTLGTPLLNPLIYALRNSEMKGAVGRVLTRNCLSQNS
How it was run: as §1

OR10X1 (Homo sapiens) = target: T6, OR10X1 (Homo sapiens) (UniProt Q8NGY0)
T6 sequence (whole entry): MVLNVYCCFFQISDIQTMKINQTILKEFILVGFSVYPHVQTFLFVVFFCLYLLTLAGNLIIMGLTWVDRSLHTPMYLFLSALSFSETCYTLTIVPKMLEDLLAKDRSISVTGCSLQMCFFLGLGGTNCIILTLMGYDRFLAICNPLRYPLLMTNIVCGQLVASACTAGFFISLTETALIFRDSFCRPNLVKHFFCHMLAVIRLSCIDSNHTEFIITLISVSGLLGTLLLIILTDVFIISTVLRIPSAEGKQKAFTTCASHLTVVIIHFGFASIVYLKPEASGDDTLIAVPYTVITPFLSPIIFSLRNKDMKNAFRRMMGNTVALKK
How it was run: as §1

OR10Z1 (Homo sapiens) = target: T7, OR10Z1 (Homo sapiens) (UniProt Q8NGY1)
T7 sequence (whole entry): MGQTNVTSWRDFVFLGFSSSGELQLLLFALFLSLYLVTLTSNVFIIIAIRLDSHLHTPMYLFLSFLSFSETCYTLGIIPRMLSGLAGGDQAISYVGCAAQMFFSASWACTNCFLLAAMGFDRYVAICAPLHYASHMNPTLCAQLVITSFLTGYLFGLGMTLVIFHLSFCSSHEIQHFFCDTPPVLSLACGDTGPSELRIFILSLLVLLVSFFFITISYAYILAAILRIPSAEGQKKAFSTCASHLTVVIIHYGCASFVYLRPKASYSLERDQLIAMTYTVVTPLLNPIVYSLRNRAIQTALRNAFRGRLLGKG
How it was run: as §1

OR11A1 (Homo sapiens) = target: T8, OR11A1 (Homo sapiens) (UniProt Q9GZK7)
T8 sequence (whole entry): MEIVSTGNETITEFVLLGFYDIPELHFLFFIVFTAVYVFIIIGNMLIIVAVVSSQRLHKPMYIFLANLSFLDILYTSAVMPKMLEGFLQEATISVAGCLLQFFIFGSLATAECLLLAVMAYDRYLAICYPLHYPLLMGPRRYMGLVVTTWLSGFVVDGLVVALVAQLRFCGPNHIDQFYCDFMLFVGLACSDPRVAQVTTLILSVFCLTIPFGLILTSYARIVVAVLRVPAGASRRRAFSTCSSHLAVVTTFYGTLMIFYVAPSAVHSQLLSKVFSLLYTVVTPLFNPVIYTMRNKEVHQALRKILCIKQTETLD
How it was run: as §1

OR11G2 (Homo sapiens) = target: T9, OR11G2 (Homo sapiens) (UniProt Q8NGC1)
T9 sequence (whole entry): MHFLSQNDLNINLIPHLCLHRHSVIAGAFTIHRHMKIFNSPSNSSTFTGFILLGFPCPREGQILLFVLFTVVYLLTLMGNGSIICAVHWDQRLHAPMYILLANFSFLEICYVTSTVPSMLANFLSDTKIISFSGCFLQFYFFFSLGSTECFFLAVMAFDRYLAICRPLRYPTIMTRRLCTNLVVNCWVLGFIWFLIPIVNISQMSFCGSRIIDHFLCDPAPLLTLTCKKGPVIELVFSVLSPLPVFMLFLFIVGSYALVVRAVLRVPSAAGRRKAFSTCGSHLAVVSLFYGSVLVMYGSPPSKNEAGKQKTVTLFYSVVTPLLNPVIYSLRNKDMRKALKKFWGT
How it was run: as §1

OR11H1 (Homo sapiens) = target: T10, OR11H1 (Homo sapiens) (UniProt Q8NG94)
T10 sequence (whole entry): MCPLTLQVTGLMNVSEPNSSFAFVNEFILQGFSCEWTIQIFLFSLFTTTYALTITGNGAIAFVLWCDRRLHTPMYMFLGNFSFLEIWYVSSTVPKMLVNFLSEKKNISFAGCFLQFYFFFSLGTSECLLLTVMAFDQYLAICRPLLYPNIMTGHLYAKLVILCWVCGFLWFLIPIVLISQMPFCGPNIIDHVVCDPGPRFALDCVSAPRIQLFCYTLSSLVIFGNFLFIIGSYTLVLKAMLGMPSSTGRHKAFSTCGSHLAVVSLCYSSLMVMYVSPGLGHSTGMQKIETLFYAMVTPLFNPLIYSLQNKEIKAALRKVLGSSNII
How it was run: as §1

OR11H2 (Homo sapiens) = target: T11, OR11H2 (Homo sapiens) (UniProt Q8NH07)
T11 sequence (whole entry): T10 sequence (whole entry) with Q7H, T49I, M181K, R199L, M240V, S269P
How it was run: as §1

OR11H4 (Homo sapiens) = target: T12, OR11H4 (Homo sapiens) (UniProt Q8NGC9)
T12 sequence (whole entry): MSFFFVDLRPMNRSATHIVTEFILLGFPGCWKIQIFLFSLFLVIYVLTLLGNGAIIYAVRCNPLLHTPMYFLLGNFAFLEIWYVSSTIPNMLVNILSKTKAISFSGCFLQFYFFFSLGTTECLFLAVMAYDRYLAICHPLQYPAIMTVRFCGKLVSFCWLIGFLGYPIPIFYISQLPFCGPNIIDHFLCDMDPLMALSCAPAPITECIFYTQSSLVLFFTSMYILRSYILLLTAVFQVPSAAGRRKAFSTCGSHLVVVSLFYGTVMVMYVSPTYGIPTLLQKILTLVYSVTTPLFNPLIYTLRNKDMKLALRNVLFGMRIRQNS
How it was run: as §1

OR11H6 (Homo sapiens) = target: T13, OR11H6 (Homo sapiens) (UniProt Q8NGC7)
T13 sequence (whole entry): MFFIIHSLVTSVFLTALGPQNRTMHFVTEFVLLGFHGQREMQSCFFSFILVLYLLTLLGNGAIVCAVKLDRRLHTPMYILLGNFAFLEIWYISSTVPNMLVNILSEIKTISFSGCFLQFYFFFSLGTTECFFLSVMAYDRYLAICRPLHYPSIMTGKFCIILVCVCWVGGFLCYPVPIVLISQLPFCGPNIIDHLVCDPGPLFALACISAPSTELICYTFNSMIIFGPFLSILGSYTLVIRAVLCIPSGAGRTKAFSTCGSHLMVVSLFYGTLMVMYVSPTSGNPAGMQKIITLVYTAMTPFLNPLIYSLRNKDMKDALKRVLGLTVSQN
How it was run: as §1

OR11L1 (Homo sapiens) = target: T14, OR11L1 (Homo sapiens) (UniProt Q8NGX0)
T14 sequence (whole entry): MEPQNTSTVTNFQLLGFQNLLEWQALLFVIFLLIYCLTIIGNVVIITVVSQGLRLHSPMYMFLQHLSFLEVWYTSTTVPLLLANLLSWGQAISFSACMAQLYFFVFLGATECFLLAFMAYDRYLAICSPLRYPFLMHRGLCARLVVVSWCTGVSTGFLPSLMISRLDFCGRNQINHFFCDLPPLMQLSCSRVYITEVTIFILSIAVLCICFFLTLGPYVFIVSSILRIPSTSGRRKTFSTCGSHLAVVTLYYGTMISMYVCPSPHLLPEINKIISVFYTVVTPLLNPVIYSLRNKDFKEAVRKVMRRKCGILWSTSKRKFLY
How it was run: as §1

OR12D2 (Homo sapiens) = target: T15, OR12D2 (Homo sapiens) (UniProt P58182)
T15 sequence (whole entry): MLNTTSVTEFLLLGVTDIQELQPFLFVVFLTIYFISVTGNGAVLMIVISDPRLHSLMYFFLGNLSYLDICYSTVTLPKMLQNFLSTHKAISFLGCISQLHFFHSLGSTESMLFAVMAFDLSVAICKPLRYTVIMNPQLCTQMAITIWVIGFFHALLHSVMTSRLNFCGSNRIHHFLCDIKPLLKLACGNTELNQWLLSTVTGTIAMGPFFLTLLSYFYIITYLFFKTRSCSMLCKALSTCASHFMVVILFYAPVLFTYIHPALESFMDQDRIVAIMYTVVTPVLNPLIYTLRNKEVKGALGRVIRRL
How it was run: as §1

OR12D3 (Homo sapiens) = target: T16, OR12D3 (Homo sapiens) (UniProt Q9UGF7)
T16 sequence (whole entry): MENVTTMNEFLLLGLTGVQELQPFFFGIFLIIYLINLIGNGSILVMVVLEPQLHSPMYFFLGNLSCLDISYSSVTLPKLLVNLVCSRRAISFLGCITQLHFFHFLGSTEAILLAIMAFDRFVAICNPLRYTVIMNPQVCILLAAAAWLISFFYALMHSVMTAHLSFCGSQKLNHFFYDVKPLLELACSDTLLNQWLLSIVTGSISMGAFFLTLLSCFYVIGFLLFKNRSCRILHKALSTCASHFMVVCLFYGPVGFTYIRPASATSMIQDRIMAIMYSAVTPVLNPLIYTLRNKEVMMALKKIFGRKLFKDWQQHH
How it was run: as §1

OR13A1 (Homo sapiens) = target: T17, OR13A1 (Homo sapiens) (UniProt Q8NGR1)
T17 sequence (whole entry): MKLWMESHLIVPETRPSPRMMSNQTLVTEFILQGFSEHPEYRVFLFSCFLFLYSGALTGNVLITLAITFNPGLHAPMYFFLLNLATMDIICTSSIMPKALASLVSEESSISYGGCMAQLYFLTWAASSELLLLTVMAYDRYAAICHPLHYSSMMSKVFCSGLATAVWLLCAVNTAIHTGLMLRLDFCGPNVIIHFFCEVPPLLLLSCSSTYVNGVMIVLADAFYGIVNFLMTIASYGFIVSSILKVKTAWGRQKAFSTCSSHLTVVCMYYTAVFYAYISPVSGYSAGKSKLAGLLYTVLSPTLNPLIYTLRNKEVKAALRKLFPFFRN
How it was run: as §1

Measured: odorant receptor agonist call;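 further: active if original authors judged signal statistically different from baseline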

CCCCCCCCCCCC(=O)O
inactive: OR10S1 (Homo sapiens)

C=C1CCC2CC1C2(C)C (centres undefined)
inactive: OR10S1 (Homo sapiens)

CCCCCC(S)C(C)CO (centres undefined)
active: OR11H2 (Homo sapiens)
inactive: all other assays above
